Laboratory results published in ChEMBL document CHEMBL1649319, “In vitro antifungal activities of isavuconazole and comparators against rare yeast pathogens” (2010).
In brackets after ≈: the same amount, converted by molar mass.

What was measured:
Format in all cases: functional
Rhodotorula mucilaginosa [1] = assay: Antifungal activity against Rhodotorula mucilaginosa after 7 days by Etest; settings: 168 h
[2] = Antifungal activity against Trichosporon domesticum after 48 hrs by broth microdilution method; settings: Apiotrichum domesticum
Procedure, shortened: (§1)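 CLSI M27-A3 broth microdilution. Isolates were identified by ITS1-5.8S-ITS2 sequencing, kept at −70°C in sterile water, and revived on potato dextrose or Sabouraud agar. Drug ranges in wells were 0.015–16 or 0.125–128 μg/ml, depending on the agent. Plates were incubated at 35°C and MICs read visually at 48 h. QC strains were C. krusei ATCC 6258 and C. parapsilosis ATCC 22019.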

Magnusiomyces capitatus [3] = assay: Antifungal activity against Dipodascus capitatus after 3 days by broth microdilution method; settings: 72 h
Trichosporon inkin [4] = assay: Antifungal activity against Trichosporon inkin after 48 hrs by Etest
Procedure, shortened: (§2)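 Etest on 2% glucose-RPMI agar. Yeast suspensions were swabbed across the plates and strips applied, then incubated at 35°C for 48 h. MIC was the lowest concentration where the elliptical inhibition zone border met the strip scale. Each reading was raised to the next 2-fold dilution on the CLSI scale and converted to log2. Isolates were revived from −70°C stocks on potato dextrose or Sabouraud agar.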

Trichosporon [5] = assay: Antifungal activity against Trichosporon sp. after 4 days by Etest; settings: 96 h
[6] = Antifungal activity against Trichosporon jirovecii after 48 hrs by broth microdilution method; settings: Cutaneotrichosporon jirovecii; procedure, shortened: as §1
[7] = test system: Cutaneotrichosporon mucoides; assay: Antifungal activity against Trichosporon mucoides assessed as percent susceptible isolates after 48 hrs by broth microdilution method
Procedure, shortened: (§3)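 Broth microdilution MICs (CLSI, 35°C, visual read at 48 h) were sorted into categories using CLSI M27-A3 triazole breakpoints. Susceptible was ≤1 or ≤8 μg/ml, SDD was 2 or 16–32 μg/ml, and resistant was ≥4 or ≥64 μg/ml, depending on the agent. Each category is the percentage of isolates falling in it.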

Saccharomyces cerevisiae [8] = assay: Antifungal activity against Saccharomyces cerevisiae after 48 hrs by broth microdilution method; procedure, shortened: as §1
[9] = Antifungal activity against Trichosporon jirovecii after 48 hrs by Etest; settings: Cutaneotrichosporon jirovecii; procedure, shortened: as §2
Saccharomyces cerevisiae [10] = assay: Antifungal activity against Saccharomyces cerevisiae after 48 hrs by Etest; procedure, shortened: as §2
[11] = Antifungal activity against Trichosporon domesticum after 48 hrs by Etest; settings: Apiotrichum domesticum; procedure, shortened: as §2
Rhodotorula mucilaginosa [12] = assay: Antifungal activity against Rhodotorula mucilaginosa after 48 hrs by broth microdilution method; procedure, shortened: as §1
Rhodotorula mucilaginosa [13] = assay: Antifungal activity against Rhodotorula mucilaginosa after 48 hrs by Etest; procedure, shortened: as §2
[14] = test system: Cutaneotrichosporon mucoides; assay: Antifungal activity against Trichosporon mucoides after 48 hrs by broth microdilution method; procedure, shortened: as §1
Rhodotorula mucilaginosa [15] = assay: Antifungal activity against Rhodotorula mucilaginosa after 7 days by broth microdilution method; settings: 168 h
[16] = test system: Cutaneotrichosporon mucoides; assay: Antifungal activity against Trichosporon mucoides after 48 hrs by Etest; procedure, shortened: as §2
Trichosporon asahii [17] = assay: Antifungal activity against Trichosporon asahii after 48 hrs by Etest; procedure, shortened: as §2
Magnusiomyces capitatus [18] = assay: Antifungal activity against Dipodascus capitatus after 4 days by Etest; settings: 96 h
Magnusiomyces capitatus [19] = assay: Antifungal activity against Dipodascus capitatus after 48 hrs by broth microdilution method; procedure, shortened: as §1
Magnusiomyces capitatus [20] = assay: Antifungal activity against Dipodascus capitatus after 48 hrs by Etest; procedure, shortened: as §2
[21] = test system: Cutaneotrichosporon mucoides; assay: Antifungal activity against Trichosporon mucoides assessed as percent susceptible/dose-dependent isolates after 48 hrs by broth microdilution method; procedure, shortened: as §3
Trichosporon inkin [22] = assay: Antifungal activity against Trichosporon inkin after 48 hrs by broth microdilution method; procedure, shortened: as §1
Trichosporon [23] = assay: Antifungal activity against Trichosporon sp. after 3 days by broth microdilution method; settings: 72 h
Trichosporon asahii [24] = assay: Antifungal activity against Trichosporon asahii after 48 hrs by broth microdilution method; procedure, shortened: as §1
Saccharomyces cerevisiae [25] = assay: Antifungal activity against Saccharomyces cerevisiae after 5 days by broth microdilution method; settings: 120 h

CC[C@@H]([C@H](C)O)n1ncn(-c2ccc(N3CCN(c4ccc(OC[C@@H]5CO[C@@](Cn6cncn6)(c6ccc(F)cc6F)C5)cc4)CC3)cc2)c1=O [POSACONAZOLE]
MIC (Rhodotorula mucilaginosa [1]): > 16 µg/mL
MIC50 (Rhodotorula mucilaginosa [1]): > 16 µg/mL
MIC90 (Rhodotorula mucilaginosa [1]): > 16 µg/mL
MIC50 [2]: 0.125 µg/mL (≈ 0.178 µM)
MIC90 [2]: 0.25 µg/mL (≈ 0.357 µM)
MIC50 (Magnusiomyces capitatus [3]): 0.125 µg/mL (≈ 0.178 µM)
MIC90 (Magnusiomyces capitatus [3]): 0.5 µg/mL (≈ 0.713 µM)
MIC50 (Trichosporon inkin [4]): 0.125 µg/mL (≈ 0.178 µM)
MIC90 (Trichosporon inkin [4]): 0.5 µg/mL (≈ 0.713 µM)
MIC50 (Trichosporon [5]): 0.125 µg/mL (≈ 0.178 µM)
MIC90 (Trichosporon [5]): 0.5 µg/mL (≈ 0.713 µM)
MIC50 [6]: 0.125 µg/mL (≈ 0.178 µM)
MIC90 [6]: 0.25 µg/mL (≈ 0.357 µM)
MIC50 [7]: 0.125 µg/mL (≈ 0.178 µM)
MIC90 [7]: 0.25 µg/mL (≈ 0.357 µM)
MIC50 (Saccharomyces cerevisiae [8]): 1 µg/mL (≈ 1.43 µM)
MIC90 (Saccharomyces cerevisiae [8]): 2 µg/mL (≈ 2.85 µM)
MIC50 [9]: 0.125 µg/mL (≈ 0.178 µM)
MIC90 [9]: 0.5 µg/mL (≈ 0.713 µM)
MIC50 (Saccharomyces cerevisiae [10]): 2 µg/mL (≈ 2.85 µM)
MIC90 (Saccharomyces cerevisiae [10]): > 16 µg/mL
MIC50 [11]: 0.125 µg/mL (≈ 0.178 µM)
MIC90 [11]: 0.5 µg/mL (≈ 0.713 µM)
MIC50 (Rhodotorula mucilaginosa [12]): 1 µg/mL (≈ 1.43 µM)
MIC90 (Rhodotorula mucilaginosa [12]): 8 µg/mL (≈ 11.4 µM)
MIC (Rhodotorula mucilaginosa [13]): > 16 µg/mL
MIC50 (Rhodotorula mucilaginosa [13]): > 16 µg/mL
MIC90 (Rhodotorula mucilaginosa [13]): > 16 µg/mL
MIC50 [14]: 0.125 µg/mL (≈ 0.178 µM)
MIC90 [14]: 0.25 µg/mL (≈ 0.357 µM)
MIC50 (Rhodotorula mucilaginosa [15]): 1 µg/mL (≈ 1.43 µM)
MIC90 (Rhodotorula mucilaginosa [15]): 8 µg/mL (≈ 11.4 µM)
MIC50 [16]: 0.125 µg/mL (≈ 0.178 µM)
MIC90 [16]: 0.5 µg/mL (≈ 0.713 µM)
MIC50 (Trichosporon asahii [17]): 0.125 µg/mL (≈ 0.178 µM)
MIC90 (Trichosporon asahii [17]): 0.5 µg/mL (≈ 0.713 µM)
MIC50 (Magnusiomyces capitatus [18]): 0.06 µg/mL (≈ 0.0856 µM)
MIC90 (Magnusiomyces capitatus [18]): 0.5 µg/mL (≈ 0.713 µM)
MIC50 (Magnusiomyces capitatus [19]): 0.125 µg/mL (≈ 0.178 µM)
MIC90 (Magnusiomyces capitatus [19]): 0.5 µg/mL (≈ 0.713 µM)
MIC50 (Magnusiomyces capitatus [20]): 0.06 µg/mL (≈ 0.0856 µM)
MIC90 (Magnusiomyces capitatus [20]): 0.5 µg/mL (≈ 0.713 µM)
MIC50 [21]: 0.125 µg/mL (≈ 0.178 µM)
MIC90 [21]: 0.25 µg/mL (≈ 0.357 µM)
MIC50 (Trichosporon inkin [22]): 0.125 µg/mL (≈ 0.178 µM)
MIC90 (Trichosporon inkin [22]): 0.25 µg/mL (≈ 0.357 µM)
MIC50 (Trichosporon [23]): 0.125 µg/mL (≈ 0.178 µM)
MIC90 (Trichosporon [23]): 0.25 µg/mL (≈ 0.357 µM)
MIC50 (Trichosporon asahii [24]): 0.125 µg/mL (≈ 0.178 µM)
MIC90 (Trichosporon asahii [24]): 0.25 µg/mL (≈ 0.357 µM)
MIC50 (Saccharomyces cerevisiae [25]): 1 µg/mL (≈ 1.43 µM)
MIC90 (Saccharomyces cerevisiae [25]): 2 µg/mL (≈ 2.85 µM)

OC(Cn1cncn1)(Cn1cncn1)c1ccc(F)cc1F [FLUCONAZOLE]
MIC (Rhodotorula mucilaginosa [1]): > 128 µg/mL
MIC50 (Rhodotorula mucilaginosa [1]): > 128 µg/mL
MIC90 (Rhodotorula mucilaginosa [1]): > 128 µg/mL
MIC50 [2]: 2 µg/mL (≈ 6.53 µM)
MIC90 [2]: 8 µg/mL (≈ 26.1 µM)
MIC50 (Magnusiomyces capitatus [3]): 4 µg/mL (≈ 13.1 µM)
MIC90 (Magnusiomyces capitatus [3]): 16 µg/mL (≈ 52.2 µM)
MIC50 (Trichosporon inkin [4]): 1 µg/mL (≈ 3.27 µM)
MIC90 (Trichosporon inkin [4]): 4 µg/mL (≈ 13.1 µM)
MIC50 (Trichosporon [5]): 1 µg/mL (≈ 3.27 µM)
MIC90 (Trichosporon [5]): 4 µg/mL (≈ 13.1 µM)
MIC50 [6]: 2 µg/mL (≈ 6.53 µM)
MIC90 [6]: 8 µg/mL (≈ 26.1 µM)
MIC50 [7]: 2 µg/mL (≈ 6.53 µM)
MIC90 [7]: 8 µg/mL (≈ 26.1 µM)
MIC50 (Saccharomyces cerevisiae [8]): 4 µg/mL (≈ 13.1 µM)
MIC90 (Saccharomyces cerevisiae [8]): 16 µg/mL (≈ 52.2 µM)
MIC50 [9]: 1 µg/mL (≈ 3.27 µM)
MIC90 [9]: 4 µg/mL (≈ 13.1 µM)
MIC50 (Saccharomyces cerevisiae [10]): 4 µg/mL (≈ 13.1 µM)
MIC90 (Saccharomyces cerevisiae [10]): 64 µg/mL (≈ 209 µM)
MIC50 [11]: 1 µg/mL (≈ 3.27 µM)
MIC90 [11]: 4 µg/mL (≈ 13.1 µM)
MIC (Rhodotorula mucilaginosa [12]): > 128 µg/mL
MIC50 (Rhodotorula mucilaginosa [12]): > 128 µg/mL
MIC90 (Rhodotorula mucilaginosa [12]): > 128 µg/mL
MIC (Rhodotorula mucilaginosa [13]): > 128 µg/mL
MIC50 (Rhodotorula mucilaginosa [13]): > 128 µg/mL
MIC90 (Rhodotorula mucilaginosa [13]): > 128 µg/mL
MIC50 [14]: 2 µg/mL (≈ 6.53 µM)
MIC90 [14]: 8 µg/mL (≈ 26.1 µM)
MIC (Rhodotorula mucilaginosa [15]): > 128 µg/mL
MIC50 (Rhodotorula mucilaginosa [15]): > 128 µg/mL
MIC90 (Rhodotorula mucilaginosa [15]): > 128 µg/mL
MIC50 [16]: 1 µg/mL (≈ 3.27 µM)
MIC90 [16]: 4 µg/mL (≈ 13.1 µM)
MIC50 (Trichosporon asahii [17]): 1 µg/mL (≈ 3.27 µM)
MIC90 (Trichosporon asahii [17]): 4 µg/mL (≈ 13.1 µM)
MIC50 (Magnusiomyces capitatus [18]): 1 µg/mL (≈ 3.27 µM)
MIC90 (Magnusiomyces capitatus [18]): 4 µg/mL (≈ 13.1 µM)
MIC50 (Magnusiomyces capitatus [19]): 4 µg/mL (≈ 13.1 µM)
MIC90 (Magnusiomyces capitatus [19]): 16 µg/mL (≈ 52.2 µM)
MIC50 (Magnusiomyces capitatus [20]): 1 µg/mL (≈ 3.27 µM)
MIC90 (Magnusiomyces capitatus [20]): 4 µg/mL (≈ 13.1 µM)
MIC50 [21]: 2 µg/mL (≈ 6.53 µM)
MIC90 [21]: 8 µg/mL (≈ 26.1 µM)
MIC50 (Trichosporon inkin [22]): 2 µg/mL (≈ 6.53 µM)
MIC90 (Trichosporon inkin [22]): 8 µg/mL (≈ 26.1 µM)
MIC50 (Trichosporon [23]): 2 µg/mL (≈ 6.53 µM)
MIC90 (Trichosporon [23]): 8 µg/mL (≈ 26.1 µM)
MIC50 (Trichosporon asahii [24]): 2 µg/mL (≈ 6.53 µM)
MIC90 (Trichosporon asahii [24]): 8 µg/mL (≈ 26.1 µM)
MIC50 (Saccharomyces cerevisiae [25]): 4 µg/mL (≈ 13.1 µM)
MIC90 (Saccharomyces cerevisiae [25]): 16 µg/mL (≈ 52.2 µM)
